From ChEMBL document CHEMBL4316612, “Synthesis of novel dihydrotriazine derivatives bearing 1,3-diaryl pyrazole moieties as potential antibacterial agents” (Bioorg Med Chem Lett, 2019)
≈ marks a conversion by molar mass, not a printed value.

What was measured:
[1] = system: Staphylococcus aureus; experiment: Antibacterial activity against quinolone-resistant Staphylococcus aureus CCARM 3505 after 24 hrs by microtiter ELISA; type: functional; conditions: CCARM 3505, 24 h
Procedure, shortened: (§1)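 Broth microdilution MIC. Bacteria grown to mid-log phase in Mueller-Hinton broth, diluted 1000-fold, and inoculated at 10^5 CFU/mL. Compounds in DMSO (final ≤0.05%) were given as two-fold serial dilutions, final 64-0.25 µg/mL. Plates were incubated 24 h at 37 °C and growth read at 650 nm. MIC is the lowest concentration giving complete growth inhibition. Three independent experiments; oxacillin and norfloxacin served as positive controls.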

[2] = system: Staphylococcus aureus; experiment: Antibacterial activity against methicillin-resistant Staphylococcus aureus CCARM 3506 after 24 hrs by microtiter ELISA; type: functional; conditions: CCARM 3506, 24 h; procedure, shortened: as §1
[3] = system: Staphylococcus aureus; experiment: Antibacterial activity against methicillin-resistant Staphylococcus aureus CCARM 3167 after 24 hrs by microtiter ELISA; type: functional; conditions: CCARM 3167, 24 h; procedure, shortened: as §1
[4] = system: Staphylococcus aureus; experiment: Antibacterial activity against quinolone-resistant Staphylococcus aureus CCARM 3519 after 24 hrs by microtiter ELISA; type: functional; conditions: CCARM 3519, 24 h; procedure, shortened: as §1
[5] = system: Staphylococcus aureus; experiment: Antibacterial activity against Staphylococcus aureus RN4220 after 24 hrs by microtiter ELISA; type: functional; conditions: RN4220, 24 h; procedure, shortened: as §1
[6] = system: Streptococcus mutans; experiment: Antibacterial activity against Streptococcus mutans 3289 after 24 hrs by microtiter ELISA; type: functional; conditions: Streptococcus mutans, 3289, 24 h
Procedure, shortened: (§2)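 Two-fold serial broth dilution in Mueller-Hinton broth, final 64-0.25 µg/mL; compounds in DMSO (final ≤0.05%). Mid-log cultures diluted 1000-fold, inoculum 10^5 CFU/mL; oxacillin and norfloxacin as positive controls. After 24 h at 37 °C, growth read at 650 nm on a microtiter ELISA reader; MIC = lowest level giving complete growth inhibition. Run three times.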

[7] = system: Escherichia coli; experiment: Antibacterial activity against Escherichia coli KCTC 1924 after 24 hrs by microtiter ELISA; type: functional; conditions: KCTC 1924, 24 h; procedure, shortened: as §2
[8] = system: Candida albicans; experiment: Antifungal activity against Candida albicans 7535 after 24 hrs by microtiter ELISA; type: functional; conditions: Candida albicans, 7535, 24 h; procedure, shortened: as §2
[9] = system: L02; experiment: Cytotoxicity against human L02 cells assessed as inhibition of cell growth measured after 24 hrs by MTT assay; type: cell-based; conditions: L02, 24 h
Procedure, shortened: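 L02 normal human liver cells seeded at 1.8 × 10^4 cells/well in DMEM with 10% FBS and antimycotic. Exposed 24 h at 37 °C, 5% CO2 to 200-1.625 µM, compounds in 10% DMSO. MTT (2.5 mg/mL) added for 4 h, formazan dissolved in DMSO, OD at 570 nm. Untreated cells as negative control; IC50 = 50% growth inhibition; triplicate.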

Structure (SMILES)	MIC [1] [µg/mL]	MIC [2] [µg/mL]	MIC [3] [µg/mL]	MIC [4] [µg/mL]	MIC [5] [µg/mL]	MIC [6] [µg/mL]	MIC [7] [µg/mL]	MIC [8] [µg/mL]	IC50 [9] [µM]
CCn1cc(C(=O)O)c(=O)c2cc(F)c(N3CCNCC3)cc21 [NORFLOXACIN]	> 64	4 (≈ 12.5 µM)	8 (≈ 25.1 µM)	> 64					
CN(C)C1=NC(c2cn(-c3ccc([N+](=O)[O-])cc3[N+](=O)[O-])nc2-c2ccccc2)N=C(N)N1 (configuration not stated)	32 (≈ 71.2 µM)	64 (≈ 142 µM)	32 (≈ 71.2 µM)	64 (≈ 142 µM)	32 (≈ 71.2 µM)	64 (≈ 142 µM)	32 (≈ 71.2 µM)	32 (≈ 71.2 µM)	
NC1=NC(c2cn(-c3ccc([N+](=O)[O-])cc3[N+](=O)[O-])nc2-c2ccccc2[N+](=O)[O-])N=C(N2CCOCC2)N1 (configuration not stated)	> 64	> 64	> 64	> 64	> 64	> 64	> 64	> 64	
COc1cccc(-c2nn(-c3ccc([N+](=O)[O-])cc3[N+](=O)[O-])cc2C2N=C(N)NC(N(C)C)=N2)c1 (configuration not stated)	64 (≈ 133 µM)	32 (≈ 66.7 µM)	32 (≈ 66.7 µM)	64 (≈ 133 µM)	32 (≈ 66.7 µM)	64 (≈ 133 µM)	32 (≈ 66.7 µM)	32 (≈ 66.7 µM)	
NC1=NC(c2cn(-c3ccc([N+](=O)[O-])cc3[N+](=O)[O-])nc2-c2ccc(Cl)cc2Cl)N=C(N2CCOCC2)N1 (configuration not stated)	8 (≈ 14.3 µM)	8 (≈ 14.3 µM)	8 (≈ 14.3 µM)	16 (≈ 28.6 µM)	16 (≈ 28.6 µM)	16 (≈ 28.6 µM)	8 (≈ 14.3 µM)	8 (≈ 14.3 µM)	
CN(C)C1=NC(c2cn(-c3ccc([N+](=O)[O-])cc3[N+](=O)[O-])nc2-c2ccc(Br)cc2)N=C(N)N1 (configuration not stated)	4 (≈ 7.57 µM)	4 (≈ 7.57 µM)	8 (≈ 15.1 µM)	8 (≈ 15.1 µM)	8 (≈ 15.1 µM)	16 (≈ 30.3 µM)	8 (≈ 15.1 µM)	8 (≈ 15.1 µM)	
Cc1ccc(-c2nn(-c3ccc([N+](=O)[O-])cc3[N+](=O)[O-])cc2C2N=C(N)NC(N(C)C)=N2)cc1 (configuration not stated)	8 (≈ 17.3 µM)	8 (≈ 17.3 µM)	8 (≈ 17.3 µM)	16 (≈ 34.5 µM)	16 (≈ 34.5 µM)	16 (≈ 34.5 µM)	16 (≈ 34.5 µM)	64 (≈ 138 µM)	
CN(C)C1=NC(c2cn(-c3ccccc3)nc2-c2ccc(Cl)cc2)N=C(N)N1 (configuration not stated)	16 (≈ 40.6 µM)	8 (≈ 20.3 µM)	16 (≈ 40.6 µM)	16 (≈ 40.6 µM)	8 (≈ 20.3 µM)	32 (≈ 81.2 µM)	8 (≈ 20.3 µM)	8 (≈ 20.3 µM)	
NC1=NC(c2cn(-c3ccccc3)nc2-c2ccc(Br)cc2)N=C(N2CCOCC2)N1 (configuration not stated)	16 (≈ 33.3 µM)	4 (≈ 8.33 µM)	8 (≈ 16.7 µM)	8 (≈ 16.7 µM)	8 (≈ 16.7 µM)	32 (≈ 66.6 µM)	16 (≈ 33.3 µM)	16 (≈ 33.3 µM)	
CN(C)C1=NC(c2cn(-c3ccc([N+](=O)[O-])cc3[N+](=O)[O-])nc2-c2ccc(Cl)cc2Cl)N=C(N)N1 (configuration not stated)	8 (≈ 15.4 µM)	4 (≈ 7.72 µM)	4 (≈ 7.72 µM)	16 (≈ 30.9 µM)	8 (≈ 15.4 µM)	8 (≈ 15.4 µM)	8 (≈ 15.4 µM)	8 (≈ 15.4 µM)	> 100
NC1=NC(c2cn(-c3ccc([N+](=O)[O-])cc3[N+](=O)[O-])nc2-c2ccc(Br)cc2)N=C(N2CCOCC2)N1 (configuration not stated)	8 (≈ 14 µM)	4 (≈ 7.01 µM)	8 (≈ 14 µM)	8 (≈ 14 µM)	8 (≈ 14 µM)	16 (≈ 28.1 µM)	8 (≈ 14 µM)	8 (≈ 14 µM)	
COc1c(N2CCNC(C)C2)c(F)cc2c(=O)c(C(=O)O)cn(C3CC3)c12 (configuration not stated) [GATIFLOXACIN]	8 (≈ 21.3 µM)	2 (≈ 5.33 µM)	2 (≈ 5.33 µM)	4 (≈ 10.7 µM)	0.25 (≈ 0.666 µM)	0.25 (≈ 0.666 µM)	2 (≈ 5.33 µM)		
CN(C)C1=NC(c2cn(-c3ccccc3)nc2-c2ccccc2)N=C(N)N1 (configuration not stated)	32 (≈ 89 µM)	32 (≈ 89 µM)	32 (≈ 89 µM)	64 (≈ 178 µM)	32 (≈ 89 µM)	> 64	64 (≈ 178 µM)	> 64	
Cc1onc(-c2ccccc2)c1C(=O)N[C@@H]1C(=O)N2[C@@H]1SC(C)(C)[C@@H]2C(=O)O [OXACILLIN]	1 (≈ 2.49 µM)	> 64	> 64	1 (≈ 2.49 µM)					
NC1=NC(c2cn(-c3ccccc3)nc2-c2cccc(Cl)c2)N=C(N2CCOCC2)N1 (configuration not stated)	16 (≈ 36.7 µM)	16 (≈ 36.7 µM)	16 (≈ 36.7 µM)	16 (≈ 36.7 µM)	16 (≈ 36.7 µM)	32 (≈ 73.4 µM)	16 (≈ 36.7 µM)	16 (≈ 36.7 µM)	
